ChEMBL document CHEMBL1147503, “Syntheses and structure-activity relationship studies of piperidine-substituted quinolones as nonpeptide gonadotropin releasing hormone antagonists” (Bioorg Med Chem Lett, 2004)

Tests used:
[1] = target: T1, Gonadotropin-releasing hormone receptor (Rattus norvegicus, UniProt P30969); assay: Inhibitory concentration against binding of rat Gonadotropin-releasing hormone receptor using [125I]buserelin
T1 sequence (P30969 whole entry): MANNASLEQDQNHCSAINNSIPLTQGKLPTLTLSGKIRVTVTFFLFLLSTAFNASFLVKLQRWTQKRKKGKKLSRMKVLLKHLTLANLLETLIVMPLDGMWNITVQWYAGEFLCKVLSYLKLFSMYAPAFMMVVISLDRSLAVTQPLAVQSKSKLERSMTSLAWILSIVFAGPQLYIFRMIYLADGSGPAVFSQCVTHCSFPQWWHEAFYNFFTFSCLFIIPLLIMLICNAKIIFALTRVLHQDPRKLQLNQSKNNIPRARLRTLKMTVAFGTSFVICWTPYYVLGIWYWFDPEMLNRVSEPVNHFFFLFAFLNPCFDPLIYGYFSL

[2] = tested on: CHO; assay: In vitro inhibitory concentration against GnRH-stimulated phosphatidyl inositol hydrolysis by cloned chinese hamster ovary cells stably expressing human GnRH receptor; type: functional, cell-based; conditions: Cricetulus griseus
[3] = target: T2, Gonadotropin-releasing hormone receptor (Homo sapiens, UniProt P30968); assay: Inhibitory concentration against binding of [125I]buserelin to human Gonadotropin-releasing hormone receptor
T2 sequence (P30968 whole entry): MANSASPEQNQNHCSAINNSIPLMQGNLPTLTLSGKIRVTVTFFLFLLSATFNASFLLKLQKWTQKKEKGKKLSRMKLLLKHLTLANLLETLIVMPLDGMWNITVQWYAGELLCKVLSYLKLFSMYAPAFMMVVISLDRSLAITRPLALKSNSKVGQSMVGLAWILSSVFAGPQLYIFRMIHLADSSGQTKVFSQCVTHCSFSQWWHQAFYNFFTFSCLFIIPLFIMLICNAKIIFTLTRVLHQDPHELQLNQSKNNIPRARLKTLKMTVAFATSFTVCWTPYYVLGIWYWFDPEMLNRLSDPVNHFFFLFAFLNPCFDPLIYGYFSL
Procedure, shortened: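 Competitive displacement of the GnRH receptor agonist radioligand [125I]buserelin from the human GnRH receptor, with 0.1% BSA present in the binding assay.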

[4] = Clearance rate in dog; type: ADME, organism-based, Canis lupus familiaris; conditions: in vivo, read-out: Clearance rate
[5] = Oral bioavailability in dog; type: ADME, organism-based, Canis lupus familiaris; conditions: in vivo
[6] = target: T3, Gonadotropin-releasing hormone receptor (Rattus norvegicus) (UniProt P30969); assay: Inhibitory activity against binding of rat Gonadotropin-releasing hormone receptor using [125I]buserelin at 10 uM
T3 sequence (whole entry): T1 sequence (P30969 whole entry)

| IC50 [1] [nM] | Structure (SMILES) | IC50 [2] [nM] | also measured |
| --- | --- | --- | --- |
| 70 | Cc1cc(C)cc(-c2c(O)nc3cc(Cl)c([N+](=O)[O-])cc3c2OCC[C@@H]2Cc3ccccc3CN2)c1 | – | – |
| 45 | Cc1cc(C)cc(-c2c(O)nc3cc(Cl)c([N+](=O)[O-])cc3c2OCCC2NCCCC2C)c1 (stereo not given) | – | – |
| – | Cc1cc(-c2c(OCC[C@@H]3CCC[C@H](C)N3)c3cc(C(=O)Nc4ccncn4)c(Cl)cc3[nH]c2=O)cc(C)c1C | 9.8 | IC50 [3]: 0.6 nM |
| 10 | Cc1cc(C)cc(-c2c(O)nc3cc(Cl)c([N+](=O)[O-])cc3c2OCCC2CCCCN2)c1 (single isomer, unassigned) | – | – |
| 750 | Cc1cc(C)cc(-c2c(OCCC3NCCc4ccccc43)c3cc([N+](=O)[O-])c(Cl)cc3[nH]c2=O)c1 (stereo not given) | – | – |
| 15 | Cc1cc(C)cc(-c2c(O)nc3cc(Cl)c([N+](=O)[O-])cc3c2OCC[C@@H]2CCC[C@H](C)N2)c1 | – | – |
| – | Cc1cc(-c2c(O)nc3cc(Cl)c(C(=O)Nc4ccncn4)cc3c2OCC[C@@H]2CCCCN2)cc(C)c1C | 2.2 | clearance [4]: 36.8 mL/min/kg; bioavailability [5]: 4.4% |
| 18 | CC[C@H]1CCC[C@@H](CCOc2c(-c3cc(C)cc(C)c3)c(O)nc3cc(Cl)c([N+](=O)[O-])cc23)N1 | – | – |
| – | Cc1cc(C)cc(-c2c(O)nc3cc(Cl)c([N+](=O)[O-])cc3c2OCCc2ccccn2)c1 | – | inhibition [6]: 86% |
| – | Cc1cc(C)cc(-c2c(OCC[C@@H]3CCC[C@@H](C)N3)c3cc(C(=O)Nc4ccncn4)c(Cl)cc3[nH]c2=O)c1 | 11.5 | IC50 [3]: 0.5 nM |
| – | CCC1CCC[C@@H](CCOc2c(-c3cc(C)cc(C)c3)c(=O)[nH]c3cc(Cl)c(C(=O)Nc4ccncn4)cc23)N1 (stereo not given in full) | – | IC50 [3]: 5.7 nM |
| – | Cc1cc(C)cc(-c2c(O)nc3cc(Cl)c(C(=O)Nc4ccncn4)cc3c2OCC[C@@H]2CCCCN2)c1 | 5 | – |
| – | Cc1cc(C)cc(-c2c(O)nc3cc(Cl)c([N+](=O)[O-])cc3c2OCCC2CCc3ccccc3N2)c1 (stereo not given) | – | inhibition [6]: 85% |
| 63 | Cc1cc(C)cc(-c2c(OCCC3CCC(C)CN3)c3cc([N+](=O)[O-])c(Cl)cc3[nH]c2=O)c1 (stereo not given) | – | – |
| 400 | Cc1cc(C)cc(-c2c(OCC[C@@H]3CCC[C@H](CCCc4ccccc4)N3)c3cc([N+](=O)[O-])c(Cl)cc3[nH]c2=O)c1 | – | – |
| – | Cc1cc(C)cc(-c2c(OCC[C@@H]3CCC[C@H](C)N3)c3cc(C(=O)Nc4ccncn4)c(Cl)cc3[nH]c2=O)c1 | 8.7 | IC50 [3]: 0.5 nM |
| – | Cc1cc(-c2c(OCC[C@@H]3CCCC(C(F)(F)F)N3)c3cc(C(=O)Nc4ccncn4)c(Cl)cc3[nH]c2=O)cc(C)c1C (stereo not given in full) | 18 | clearance [4]: 21.6 mL/min/kg; bioavailability [5]: 14.6%; IC50 [3]: 2 nM |
